Reference: ChEMBL document CHEMBL3124843, “Synthesis, cytostatic, antimicrobial, and anti-HCV activity of 6-substituted 7-(het)aryl-7-deazapurine ribonucleosides” (J Med Chem, 2014)
Active and inactive are the calls of the source. How the calls were made is not given here.

Assays:
Pseudomonas aeruginosa [1] = experiment: Antibacterial activity against multi-resistant Pseudomonas aeruginosa A/16575 after 24 hrs; format: functional, organism-based
K562 [2] = experiment: Cytostatic activity against human K562 cells after 72 hrs by MTT assay; format: functional, cell-based; conditions: K562, 72 h
How it was run: (§1)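 IC50 is the concentration that cuts cell growth by 50%, read by quantitative metabolic MTT staining after a 3-day treatment. The resistant sublines were made by raising the concentration of the cytotoxic drug step by step. CEM-DNR-bulk (daunorubicin-selected) stably overexpresses mrp-1. K562-TAX (paclitaxel-selected) expresses only mdr-1. HCT116p53−/− carries null p53 alleles. BJ and MRC-5 are nonmalignant fibroblasts.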

Pseudomonas aeruginosa [3] = experiment: Antibacterial activity against Pseudomonas aeruginosa CCM 3955 after 24 hrs; format: functional, organism-based
K562 [4] = experiment: Cytostatic activity against paclitaxel-resistant human K562 cells after 72 hrs by MTT assay; format: functional, cell-based; conditions: K562, 72 h; how it was run: as §1
Staphylococcus aureus [5] = experiment: Antibacterial activity against Staphylococcus aureus CCM 3953 after 24 hrs; format: functional, organism-based
Enterococcus faecalis = experiment: Antibacterial activity against Enterococcus faecalis CCM 4224 after 24 hrs; format: functional, organism-based
Candida parapsilosis = experiment: Antifungal activity against Candida parapsilosis after 48 hrs; format: functional, organism-based
Staphylococcus aureus [6] = experiment: Antibacterial activity against methicillin-resistant Staphylococcus aureus MRSA 4591 after 24 hrs; format: functional, organism-based
HCT-116 [7] = experiment: Cytostatic activity against human HCT116 cells after 72 hrs by MTT assay; format: functional, cell-based; conditions: HCT-116, 72 h; how it was run: as §1
[8] = Cytostatic activity against human CEM-DNR-bulk cells after 72 hrs by MTT assay; format: functional, cell-based; how it was run: as §1
MRC5 = experiment: Cytostatic activity against human MRC5 cells after 72 hrs by MTT assay; format: ADME, cell-based; conditions: MRC5, 72 h; how it was run: as §1
Escherichia coli [9] = experiment: Antibacterial activity against Escherichia coli CCM 3954 after 24 hrs; format: functional, organism-based
Hepatitis C virus = experiment: Antiviral activity against Hepatitis C virus subtype 1b infected in human HuH7 cells; format: functional, organism-based, Hepacivirus hominis; conditions: genotype 1b, Huh-7
HCT-116 [10] = experiment: Cytostatic activity against p53-deficient human HCT116 cells after 72 hrs by MTT assay; format: functional, cell-based; conditions: HCT-116, 72 h; how it was run: as §1
Escherichia coli [11] = experiment: Antibacterial activity against multi-resistant Escherichia coli C/16702 after 24 hrs; format: functional, organism-based
HL-60 = experiment: Antiproliferative activity against human HL60 cells after 72 hrs by XTT assay; format: functional, cell-based; conditions: HL-60, 72 h
How it was run: (§2)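 Antiproliferative test on HL-60 promyelocytic leukemia and HeLa S3 cervical carcinoma cells growing in liquid suspension.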

[12] = Cytotoxicity against human HuH7 cells infected with Hepatitis C virus subtype 1b; format: cell-based, Huh-7
[13] = Antiproliferative activity against human HeLaS3 cells after 72 hrs by XTT assay; format: functional, cell-based; conditions: HeLa S3, 72 h; how it was run: as §2
BJ = experiment: Cytostatic activity against human BJ cells after 72 hrs by MTT assay; format: ADME, cell-based; how it was run: as §1
Candida albicans = experiment: Antifungal activity against Candida albicans after 48 hrs; format: functional, organism-based
HepG2 = experiment: Antiproliferative activity against human HepG2 cells after 72 hrs by XTT assay; format: functional, cell-based; conditions: HepG2, 72 h
[14] = tested on: Staphylococcus haemolyticus; experiment: Antibacterial activity against methicillin-resistant Staphylococcus haemolyticus A/16568 after 24 hrs; format: functional, organism-based
Candida tropicalis = experiment: Antifungal activity against Candida tropicalis after 48 hrs; format: functional, organism-based
Pichia kudriavzevii = experiment: Antifungal activity against Candida crusei after 48 hrs; format: functional, organism-based
CCRF-CEM = experiment: Cytostatic activity against human CCRF-CEM cells after 72 hrs by MTT assay; format: functional, cell-based; how it was run: as §1
A549 = experiment: Cytostatic activity against human A549 cells after 72 hrs by MTT assay; format: functional, cell-based; conditions: A549, 72 h; how it was run: as §1

SMILES	Activity (Pseudomonas aeruginosa [1])	IC50 (K562 [2])	Activity (Pseudomonas aeruginosa [3])	IC50 (K562 [4])	Activity (Staphylococcus aureus [5])	Activity (Enterococcus faecalis)	Activity (Candida parapsilosis)	Activity (Staphylococcus aureus [6])	IC50 (HCT-116 [7])	IC50 [8]	IC50 (MRC5)	Activity (Escherichia coli [9])	EC50 (Hepatitis C virus)	IC50 (HCT-116 [10])	Activity (Escherichia coli [11])	IC50 (HL-60)	CC50 [12]	IC50 [13]	IC50 (BJ)	Activity (Candida albicans)	also measured
Nc1nc2c(c(-c3cccs3)cn2[C@@H]2O[C@H](CO)[C@@H](O)[C@H]2O)c(=O)[nH]1	inactive	> 20 µM	inactive	16.8 µM	inactive	inactive	inactive	inactive	> 20 µM	> 20 µM	> 100 µM	inactive	18.8 µM	19.8 µM	inactive	> 20 µM	> 44 µM	> 20 µM	> 100 µM	inactive	IC50 (HepG2): > 20 µM; Activity [14]: inactive; Activity (Candida tropicalis): inactive; Activity (Pichia kudriavzevii): inactive; IC50 (CCRF-CEM): > 20 µM; IC50 (A549): > 20 µM
Nc1nc(N)c2c(-c3cccs3)cn([C@@H]3O[C@H](CO)[C@@H](O)[C@H]3O)c2n1	inactive	> 20 µM	inactive	> 20 µM	inactive	inactive	inactive	inactive	> 20 µM	> 20 µM	> 100 µM	inactive	10 µM	> 20 µM	inactive	> 20 µM	> 44 µM	> 20 µM	> 100 µM	inactive	IC50 (HepG2): > 20 µM; Activity [14]: inactive; Activity (Candida tropicalis): inactive; Activity (Pichia kudriavzevii): inactive; IC50 (CCRF-CEM): > 20 µM; IC50 (A549): > 20 µM
COc1nc(N)nc2c1c(-c1ccoc1)cn2[C@@H]1O[C@H](CO)[C@@H](O)[C@H]1O	inactive	> 20 µM	inactive	> 20 µM	inactive	inactive	inactive	inactive	> 20 µM	> 20 µM	> 100 µM	inactive	19.7 µM	> 20 µM	inactive	> 20 µM	> 44 µM	> 20 µM	> 100 µM	inactive	IC50 (HepG2): > 20 µM; Activity [14]: inactive; Activity (Candida tropicalis): inactive; Activity (Pichia kudriavzevii): inactive; IC50 (CCRF-CEM): > 20 µM; IC50 (A549): > 20 µM
COc1nc(N)nc2c1c(-c1cccs1)cn2[C@@H]1O[C@H](CO)[C@@H](O)[C@H]1O	inactive	> 20 µM	inactive	> 20 µM	inactive	inactive	inactive	inactive	> 20 µM	> 20 µM	> 100 µM	inactive	6.07 µM	> 20 µM	inactive	> 20 µM	> 44 µM	> 20 µM	99.9 µM	inactive	IC50 (HepG2): > 20 µM; Activity [14]: inactive; Activity (Candida tropicalis): inactive; Activity (Pichia kudriavzevii): inactive; IC50 (CCRF-CEM): > 20 µM; IC50 (A549): > 20 µM
